ChEMBL document CHEMBL1122868, “New antiallergic pyrano [3,2-g]quinoline-2,8-dicarboxylic acids with potential for the topical treatment of asthma” (1985)
Active and inactive are the calls of the source. The rule behind the calls is not given here.

Experiments:
Canis familiaris [1] = assay: Activity index by dog hypotension screen assay at 10 ug/Kg per min for 15 min.; type: functional, Canis lupus familiaris
Canis familiaris [2] = assay: Percent inhibition by dog hypotension screen assay at 10 ug/Kg per min for 15 min.; type: functional; conditions: Canis lupus familiaris, 0.25 h
Rattus norvegicus [3] = species on record: Rattus norvegicus; assay: Inhibitory dose by PCA test […].; type: functional; conditions: read-out: ID50 (the source's name)
Summary of the method: (§1)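 Rat passive cutaneous anaphylaxis. Female rats (100 g) sensitized intradermally with 0.1 mL rat anti-egg albumin reaginic serum diluted in saline. After 24 h, rats were challenged i.v. with egg albumin, Evans Blue and saline, with the compound in saline given in the same injection. Reactions measured at 20 min; groups of five. ID50 taken from a log-dose regression of 20–80% inhibition.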

Rattus norvegicus [4] = species on record: Rattus norvegicus; assay: Potency ratio to that of sodium cromoglycate (1.0) using PCA test.; type: functional
Summary of the method: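 Passive cutaneous anaphylaxis in female rats sensitized with reaginic anti-egg albumin serum and challenged i.v. at 24 h with antigen plus Evans Blue. Compound in saline was co-injected with antigen; groups of five. Sodium cromoglycate ID50 was determined in each experiment. Potency ratio = ID50(sodium cromoglycate)/ID50(compound), with ID50s from regression lines of inhibition against log dose.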

Canis familiaris [5] = species on record: Canis familiaris; assay: Relative activity in dog hypotension; type: functional, Canis lupus familiaris
Monkey [6] = assay: (§2) Ability to inhibit histamine release from monkey lung lavage cells; type: functional; conditions: Cercopithecidae, in Primates
Rattus norvegicus [7] = species on record: Rattus norvegicus; assay: Ability to inhibit histamine release from rat peritoneal mast cells.; type: functional
Rattus norvegicus [8] = species on record: Rattus norvegicus; assay: Ability to inhibit histamine release from rat peritoneal mast cells using PCA assay.; type: functional; summary of the method: as §1
Rattus norvegicus [9] = species on record: Rattus norvegicus; assay: Compound was evaluated to induce phosphorylation of the 78000 molecular weight mast cell protein; Active to induce phosphorylation; type: functional
Monkey [10] = assay: as §2; type: functional, Cercopithecidae
Canis familiaris [11] = assay: Activity index was evaluated by dog hypotension screen assay at 20 ug/Kg per min for 15 min; type: functional, Canis lupus familiaris
Canis familiaris [12] = assay: Percent inhibition was evaluated by dog hypotension screen assay at 10 ug/Kg per min for 15 min; inactive; type: functional, organism-based; conditions: Canis lupus familiaris
Summary of the method: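 In anaesthetized beagles (pentobarbitone 30 mg/kg i.v.), hypotensive responses to a standardized bolus of sodium cromoglycate were established. Test compound was infused i.v. for 15 min, and the cromoglycate bolus was repeated at the end of the infusion and every 30 min over 3 h. Percent inhibition was expressed as area under the curve over 3 h; single experiments.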

Canis familiaris [13] = assay: Activity index was evaluated by dog hypotension screen assay at 50 ug/Kg per min for 15 min; type: functional, Canis lupus familiaris
Canis familiaris [14] = assay: Percent inhibition was evaluated by dog hypotension screen assay at 50 ug/Kg per min for 15 min; type: functional; conditions: Canis lupus familiaris, 0.25 h
Rattus norvegicus [15] = species on record: Rattus norvegicus; assay: Ability to inhibit histamine release from rat peritoneal mast cells; type: functional

Row | SMILES | Activity index (Canis familiaris [1]) | inhibition in vivo at 10 µg/kg/min (Canis familiaris [2]) | ED50 (Rattus norvegicus [3]) | Potency ratio (Rattus norvegicus [4]) | further results
1 | CCCc1c2nc(C(=O)[O-])cc(Sc3ccccc3)c2cc2c(=O)cc(C(=O)[O-])oc12.[Na+].[Na+] | 6.6 | 66% | 1.87 mg/kg | 1.78 | 
2 | CCCc1c2oc(C(=O)[O-])cc(=O)c2cc2c(=O)cc(C(=O)[O-])n(CC)c12.[Na+].[Na+] [NEDOCROMIL SODIUM] | 6 | 60% | 0.95 mg/kg | 1.1 | Relative activity (Canis familiaris [5]): 1.9; IC30 (Monkey [6]): 5.2 µM; Potency (Rattus norvegicus [7]): 1; Potency (Rattus norvegicus [8]): 1.1; Potency (Rattus norvegicus [9]): Active to induce phosphorylation; Relative potency (Monkey [10]): 190
3 | Cc1c2nc(C(=O)[O-])cc(O)c2cc2c(=O)cc(C(=O)[O-])oc12.[Na+].[Na+] | 6.6 | 66% | 0.11 mg/kg | 12.7 | 
4 | CCCc1c2nc(C(=O)[O-])cc(Oc3ccccc3)c2cc2c(=O)cc(C(=O)[O-])oc12.[Na+].[Na+] | 6.8 | 68% | 1.12 mg/kg | 1.75 | 
5 | CCCc1c2oc(C(=O)[O-])cc(=O)c2cc2c(=O)cc(C(=O)[O-])n(CCC)c12.[Na+].[Na+] | 2.8 | 28% | 3.71 mg/kg | 0.43 | 
6 | CCCc1c2nc(C(=O)[O-])cc(Nc3ccccc3)c2cc2c(=O)cc(C(=O)[O-])oc12.[Na+].[Na+] |  |  | 0.57 mg/kg | 3.47 | Activity index (Canis familiaris [11]): 3
7 | CCCc1c(C(=O)[O-])nc2c(CCC)c3oc(C(=O)[O-])cc(=O)c3cc2c1Cl.[Na+].[Na+] | 0 |  | 2.45 mg/kg | 1.14 | inhibition (Canis familiaris [12]): inactive
8 | CCCc1c2nc(C(=O)[O-])cc(NCC)c2cc2c(=O)cc(C(=O)[O-])oc12.[Na+].[Na+] | 4.2 | 42% | 0.18 mg/kg | 13.8 | 
9 | CCCc1c2nc(C(=O)[O-])cc(S(=O)(=O)c3ccccc3)c2cc2c(=O)cc(C(=O)[O-])oc12.[Na+].[Na+] | 3.9 | 39% | 0.3 mg/kg | 9.9 | 
10 | CCCc1c2nc(C(=O)[O-])cc(Br)c2cc2c(=O)cc(C(=O)[O-])oc12.[Na+].[Na+] | 4.8 | 48% | 0.55 mg/kg | 4.62 | 
11 | CCCc1c2nc(C(=O)[O-])cc(N(C)C(C)=O)c2cc2c(=O)cc(C(=O)[O-])oc12.[Na+].[Na+] |  |  | 4.02 mg/kg | 0.88 | Activity index (Canis familiaris [11]): 1
12 | CCCc1c2oc(C(=O)[O-])cc(=O)c2cc2c(=O)cc(C(=O)[O-])n(C)c12.[Na+].[Na+] | 5.5 | 55% | 0.21 mg/kg | 6.6 | 
13 | CCn1c(C(=O)[O-])cc(=O)c2cc3c(=O)cc(C(=O)[O-])oc3cc21.[Na+].[Na+] | 7.6 | 76% | 10 mg/kg | 0.16 | 
14 | CCCc1c2nccc(O)c2cc2c(=O)cc(C(=O)[O-])oc12.[Na+] |  |  | 6.03 mg/kg | 0.35 | 
15 | CC=Cc1c2oc(C(=O)O)cc(=O)c2cc2c(=O)cc(C(=O)O)n(CC)c12 |  | 84% |  |  | 
16 | CCCc1c2nc(C(=O)[O-])cc(OCC)c2cc2c(=O)cc(C(=O)[O-])oc12.[Na+].[Na+] | 3.2 | 32% | 0.3 mg/kg | 8.47 | 

Row | SMILES | Activity index (Canis familiaris [1]) | inhibition in vivo at 10 µg/kg/min (Canis familiaris [2]) | ED50 (Rattus norvegicus [3]) | Potency ratio (Rattus norvegicus [4]) | further results
17 | CCCc1c2nc(C(=O)[O-])cc(Cl)c2cc2c(=O)cc(C(=O)[O-])oc12.[Na+].[Na+] | 7.2 | 72% | 1.38 mg/kg |  | 
18 | C=CCc1c2nc(C(=O)[O-])cc(Cl)c2cc2c(=O)cc(C(=O)[O-])oc12.[Na+].[Na+] | 2.1 | 21% | 2.4 mg/kg | 1.09 | 
19 | CCCc1c2nc(C(=O)[O-])cc(N3CCCC3)c2cc2c(=O)cc(C(=O)[O-])oc12.[Na+].[Na+] | 5.7 | 57% | 0.86 mg/kg | 4.13 | 
20 | CCCc1c2nc(C(=O)[O-])cc(OC)c2cc2c(=O)cc(C(=O)[O-])oc12.[Na+].[Na+] | 4.3 | 43% | 0.3 mg/kg | 8.35 | 
21 | CCCc1c(C(=O)[O-])nc2c(CCC)c3oc(C(=O)[O-])cc(=O)c3cc2c1O.[Na+].[Na+] | 0.6 | 6% | 0.14 mg/kg | 10.9 | 
22 | CCCc1c2nc(C(=O)[O-])cc(O)c2cc2c(=O)cc(C(=O)[O-])oc12.[Na+].[Na+] | 6.5 | 65% | 0.03 mg/kg | 80 | 
23 | CCCc1c2nc(C(=O)[O-])cc(O)c2cc2c(=O)ccoc12.[Na+] |  |  | 0.78 mg/kg | 6.5 | 
24 | CCCc1c2nc(C(=O)[O-])cc(N)c2cc2c(=O)cc(C(=O)[O-])oc12.[Na+].[Na+] |  |  | 0.31 mg/kg | 8.25 | Activity index (Canis familiaris [11]): 4.1
25 | CCCc1c2nc(C(=O)O)cc(C)c2cc2c(=O)cc(C(=O)O)oc12 | 6.6 | 66% | 0.71 mg/kg | 2.97 | 
26 | O=C([O-])c1cc(Cl)c2cc3c(=O)cc(C(=O)[O-])oc3cc2n1.[Na+].[Na+] | 0 |  | 4.23 mg/kg | 0.72 | inhibition (Canis familiaris [12]): inactive
27 | CCCc1c2nc(C(=O)[O-])ccc2cc2c(=O)cc(C(=O)[O-])oc12.[Na+].[Na+] | 3.8 | 38% | 7.11 mg/kg | 0.35 | 
28 | CC(C)CCn1c(C(=O)O)cc(=O)c2cc3c(=O)cc(C(=O)O)oc3cc21 |  |  | 2.05 mg/kg | 0.54 | Activity index (Canis familiaris [13]): 1.4; inhibition in vivo at 50 µg/kg/min (Canis familiaris [14]): 68%
29 | CCCc1c2nccc(Cl)c2cc2c(=O)cc(C(=O)[O-])oc12.[Na+] | 4.8 | 48% | 5.38 mg/kg | 0.2 | 
30 | CCCc1c2nc(C(=O)[O-])cc(NC)c2cc2c(=O)cc(C(=O)[O-])oc12.[Na+].[Na+] |  |  | 0.22 mg/kg | 7.13 | Activity index (Canis familiaris [11]): 4; Relative activity (Canis familiaris [5]): 1.25; IC30 (Monkey [6]): 28.5 µM; Potency (Rattus norvegicus [15]): 6; Potency (Rattus norvegicus [8]): 7.1; Potency (Rattus norvegicus [9]): Active to induce phosphorylation; Relative potency (Monkey [10]): 35
31 | CCCc1c2nc(C(=O)[O-])cc(SCC)c2cc2c(=O)cc(C(=O)[O-])oc12.[Na+].[Na+] | 5.9 | 59% | 0.14 mg/kg | 11.1 | 
32 | O=C([O-])c1cc(O)c2cc3c(=O)cc(C(=O)[O-])oc3cc2n1.[Na+].[Na+] | 7.8 | 78% | 0.22 mg/kg | 11.6 | 
